According to ChEMBL document CHEMBL1773023, “Potent and selective phosphopeptide mimetic prodrugs targeted to the Src homology 2 (SH2) domain of signal transducer and activator of transcription 3” (J Med Chem, 2011):
Activity calls are given as the source filed them. The calls are words filed in the database; no cut-off is given here.

Tests used:
[1] = molecular target: T1, Signal transducer and activator of transcription 3 (Homo sapiens, UniProt P40763); test: Binding affinity to SH2 domain of Stat3 by fluorescence polarization assay
Outline: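 Recombinant Stat3, expressed and purified, tested against phosphopeptides and peptidomimetics in a fluorescence polarization competition assay. Affinity is reported as an inhibition constant (K_I).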

[2] = molecular target: T1, Signal transducer and activator of transcription 3; test: Inhibition of SH2 domain of Stat3 constitutive phosphorylation at Tyr705 in human MDA-MB-468 cells at 0.1 uM after 2 hrs by Western blotting; assay type: cell-based
Outline: (§1)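 MDA-MB-468 cells (4×10^5/well, DMEM 10% FCS, overnight) given prodrug from freshly made 10 mM DMSO stock for 2 h. Lysates in Hepes pH 7.4 Triton buffer with phosphatase/protease inhibitors; 12 μg protein on 8% SDS-PAGE, PVDF, probed for pStat3 Y705 by ECL, then stripped and reprobed for total Stat3.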

[3] = molecular target: T1, Signal transducer and activator of transcription 3; test: Inhibition of SH2 domain of Stat3 constitutive phosphorylation at Tyr705 in human MDA-MB-468 cells at 0.5 uM after 2 hrs by Western blotting; assay type: cell-based; outline: as §1
[4] = test system: A-375; test: Cytotoxicity against human A375 cells assessed as cell growth inhibition at 5 to 10 uM after 72 hrs by MTT assay; assay type: functional
Outline: (§2)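 Cell lines with constitutive Stat3 phosphorylation (melanoma, NSCLC) exposed to prodrug at 5–10 μM. Percent growth inhibition recorded.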

[5] = test system: NCI-H520; test: Cytotoxicity against human NCI-H520 cells assessed as cell growth inhibition at 5 to 10 uM after 72 hrs by MTT assay; assay type: functional; outline: as §2
[6] = molecular target: Focal adhesion kinase 1 (Homo sapiens) (UniProt Q05397); test: Inhibition of constitutive FAK phosphorylation at Tyr861 in human MDA-MB-468 cells at 5 uM measured after 2 hrs by Western blotting
[7] = molecular target: T1, Signal transducer and activator of transcription 3; test: Inhibition of SH2 domain of Stat3 constitutive phosphorylation at Tyr705 in human MDA-MB-468 cells at 5 uM after 16 hrs by Western blotting; assay type: cell-based
Outline: (§3)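 MDA-MB-468 cells given a single 5 μM prodrug dose and harvested at set times; pTyr705 and total Stat3 by Western blot of 12 μg lysate protein on 8% SDS-PAGE.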

[8] = test system: MeWo; test: Cytotoxicity against human MeWo cells assessed as cell growth inhibition at 5 to 10 uM after 72 hrs by MTT assay; assay type: functional; outline: as §2
[9] = molecular target: T1, Signal transducer and activator of transcription 3; test: Inhibition of SH2 domain of Stat3 constitutive phosphorylation at Tyr705 in human MDA-MB-468 cells at 5 uM after 30 mins by Western blotting; assay type: cell-based; outline: as §3
[10] = test system: MDA-MB-468; test: Selectivity ratio of inhibition of IFNgamma-induced Stat1 phosphorylation at Tyr701 to inhibition of EGF-induced SH2 domain of Stat3 phosphorylation at Tyr705 in human MDA-MB-468 cells; assay type: cell-based
[11] = Cytotoxicity against human NCI-H528 cells assessed as cell growth inhibition at 5 to 10 uM after 72 hrs by MTT assay; assay type: functional; outline: as §2
[12] = Cytotoxicity against human NCI-H1819 cells assessed as cell growth inhibition at 5 to 10 uM after 72 hrs by MTT assay; assay type: functional; outline: as §2
[13] = molecular target: T2, Signal transducer and activator of transcription 5A (Homo sapiens) (UniProt P42229); test: Inhibition of EGF-induced SH2 domain of Stat5 phosphorylation at Tyr694 in human MDA-MB-468 cells at 5 uM treated 1.5 hrs before EGF challenge measured after 30 mins by Western blotting; assay type: cell-based
T2 sequence (whole entry): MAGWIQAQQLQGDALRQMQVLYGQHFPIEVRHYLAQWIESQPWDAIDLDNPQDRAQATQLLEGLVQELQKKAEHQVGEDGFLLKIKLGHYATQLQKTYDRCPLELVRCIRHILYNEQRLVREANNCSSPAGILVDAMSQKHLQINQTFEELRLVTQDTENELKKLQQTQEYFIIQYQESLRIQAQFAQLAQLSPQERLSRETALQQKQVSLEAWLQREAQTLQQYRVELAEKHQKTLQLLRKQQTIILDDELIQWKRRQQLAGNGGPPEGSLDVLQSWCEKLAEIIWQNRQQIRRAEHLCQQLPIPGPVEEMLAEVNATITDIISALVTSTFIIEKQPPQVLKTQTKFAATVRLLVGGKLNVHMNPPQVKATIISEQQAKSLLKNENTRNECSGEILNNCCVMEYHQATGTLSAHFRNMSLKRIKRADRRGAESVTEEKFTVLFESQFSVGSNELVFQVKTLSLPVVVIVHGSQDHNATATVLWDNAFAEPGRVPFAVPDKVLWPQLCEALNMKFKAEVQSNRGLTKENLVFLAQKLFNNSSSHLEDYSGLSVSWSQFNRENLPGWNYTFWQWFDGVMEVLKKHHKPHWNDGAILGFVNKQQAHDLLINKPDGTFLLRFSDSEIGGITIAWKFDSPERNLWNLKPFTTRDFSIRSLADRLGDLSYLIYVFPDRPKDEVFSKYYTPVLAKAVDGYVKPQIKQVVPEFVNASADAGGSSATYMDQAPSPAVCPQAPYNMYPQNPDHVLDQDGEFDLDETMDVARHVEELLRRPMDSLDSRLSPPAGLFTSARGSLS
Outline: (§4)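 MDA-MB-468 cells pretreated 1.5 h with prodrug (5 μM), then EGF 100 ng/mL for 30 min; lysates split onto three PVDF blots probed for phospho/total Stat3, pSer473/total Akt, and phospho/total Stat5.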

[14] = molecular target: T1, Signal transducer and activator of transcription 3; test: Inhibition of SH2 domain of Stat3 constitutive phosphorylation at Tyr705 in human MDA-MB-468 cells at 5 uM after 4 hrs by Western blotting; assay type: cell-based; outline: as §3
[15] = molecular target: T1, Signal transducer and activator of transcription 3; test: Inhibition of EGF-induced SH2 domain of Stat3 phosphorylation at Tyr705 in human MDA-MB-468 cells at 5 uM treated 1.5 hrs before EGF challenge measured after 30 mins by Western blotting; assay type: cell-based; outline: as §4
[16] = molecular target: T3, Signal transducer and activator of transcription 1-alpha/beta (Homo sapiens) (UniProt P42224); test: Inhibition of IFN-gamma-induced Stat1 phosphorylation at Tyr701 in human MDA-MB-468 cells at 5 uM treated 1.5 hrs before IFN-gamma challenge measured after 30 mins by Western blotting; assay type: cell-based
T3 sequence (whole entry): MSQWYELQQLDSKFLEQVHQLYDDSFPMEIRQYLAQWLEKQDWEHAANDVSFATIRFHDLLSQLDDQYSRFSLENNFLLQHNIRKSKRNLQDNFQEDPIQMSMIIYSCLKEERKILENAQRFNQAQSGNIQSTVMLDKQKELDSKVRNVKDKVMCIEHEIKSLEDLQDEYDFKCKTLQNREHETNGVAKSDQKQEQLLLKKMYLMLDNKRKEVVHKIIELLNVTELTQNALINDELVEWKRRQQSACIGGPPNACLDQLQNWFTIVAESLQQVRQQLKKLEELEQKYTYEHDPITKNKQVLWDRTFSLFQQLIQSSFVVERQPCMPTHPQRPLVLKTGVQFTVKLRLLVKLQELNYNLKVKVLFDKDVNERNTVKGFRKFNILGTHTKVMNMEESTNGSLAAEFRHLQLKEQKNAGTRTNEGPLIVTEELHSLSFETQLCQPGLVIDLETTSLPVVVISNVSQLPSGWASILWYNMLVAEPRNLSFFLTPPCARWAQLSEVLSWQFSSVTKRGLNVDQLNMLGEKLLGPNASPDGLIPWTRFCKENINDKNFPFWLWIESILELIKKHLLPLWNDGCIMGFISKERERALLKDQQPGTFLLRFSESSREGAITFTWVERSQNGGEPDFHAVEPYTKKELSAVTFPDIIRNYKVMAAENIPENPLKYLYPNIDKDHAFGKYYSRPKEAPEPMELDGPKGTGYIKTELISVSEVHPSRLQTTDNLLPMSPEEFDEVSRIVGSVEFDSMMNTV
Outline: (§5)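 MDA-MB-468 cells exposed to rising prodrug concentrations for 1.5 h, then interferon γ 25 ng/mL for 30 min; Western blot for pTyr701 and total Stat1.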

[17] = molecular target: T1, Signal transducer and activator of transcription 3; test: Inhibition of SH2 domain of Stat3 constitutive phosphorylation at Tyr705 in human MDA-MB-468 cells at 5 uM after 8 hrs by Western blotting; assay type: cell-based; outline: as §3
[18] = Cytotoxicity against human H1299 cells assessed as cell growth inhibition at 5 to 10 uM after 72 hrs by MTT assay; assay type: functional, NCI-H1299; outline: as §2
[19] = test system: A549; test: Cytotoxicity against human A549 cells assessed as cell growth inhibition at 5 to 10 uM after 72 hrs by MTT assay; assay type: functional; outline: as §2
[20] = molecular target: T3, Signal transducer and activator of transcription 1-alpha/beta (Homo sapiens); test: Inhibition of IFN-gamma-induced Stat1 phosphorylation at Tyr701 in human MDA-MB-468 cells treated 1.5 hrs before IFN-gamma challenge measured after 30 mins by Western blotting; assay type: cell-based; outline: as §5
[21] = molecular target: RAC-alpha serine/threonine-protein kinase (Homo sapiens) (UniProt P31749); test: Inhibition of EGF-induced Akt phosphorylation at Ser473 in human MDA-MB-468 cells at 5 uM treated 1.5 hrs before EGF challenge measured after 30 mins by Western blotting; assay type: cell-based; outline: as §4
[22] = molecular target: T1, Signal transducer and activator of transcription 3; test: Inhibition of SH2 domain of Stat3 constitutive phosphorylation at Tyr705 in human MDA-MB-468 cells after 2 hrs by Western blotting; assay type: cell-based; outline: as §1

T1 sequence (P40763 whole entry, the tested form may be a part): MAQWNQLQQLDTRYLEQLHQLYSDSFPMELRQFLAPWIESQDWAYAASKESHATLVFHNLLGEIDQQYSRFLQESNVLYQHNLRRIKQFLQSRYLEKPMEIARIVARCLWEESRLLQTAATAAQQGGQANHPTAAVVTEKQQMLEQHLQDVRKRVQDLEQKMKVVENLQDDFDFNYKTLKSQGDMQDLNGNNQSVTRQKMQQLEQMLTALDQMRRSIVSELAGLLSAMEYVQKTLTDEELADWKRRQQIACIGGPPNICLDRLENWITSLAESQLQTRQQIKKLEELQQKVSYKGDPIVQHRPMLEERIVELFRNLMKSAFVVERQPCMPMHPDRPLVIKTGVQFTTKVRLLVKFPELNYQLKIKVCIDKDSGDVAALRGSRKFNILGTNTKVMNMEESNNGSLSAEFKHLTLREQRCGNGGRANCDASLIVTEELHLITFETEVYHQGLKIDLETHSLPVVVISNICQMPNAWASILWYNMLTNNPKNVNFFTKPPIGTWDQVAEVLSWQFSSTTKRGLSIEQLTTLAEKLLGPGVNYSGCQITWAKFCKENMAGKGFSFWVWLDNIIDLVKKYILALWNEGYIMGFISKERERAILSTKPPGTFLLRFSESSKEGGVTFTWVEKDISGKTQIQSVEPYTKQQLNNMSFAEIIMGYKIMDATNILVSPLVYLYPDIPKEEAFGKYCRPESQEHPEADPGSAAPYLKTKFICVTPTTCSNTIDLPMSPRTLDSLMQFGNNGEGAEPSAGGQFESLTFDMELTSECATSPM
Focal adhesion kinase 1 (Homo sapiens), sequence (Q05397 2-1052 limits assumed): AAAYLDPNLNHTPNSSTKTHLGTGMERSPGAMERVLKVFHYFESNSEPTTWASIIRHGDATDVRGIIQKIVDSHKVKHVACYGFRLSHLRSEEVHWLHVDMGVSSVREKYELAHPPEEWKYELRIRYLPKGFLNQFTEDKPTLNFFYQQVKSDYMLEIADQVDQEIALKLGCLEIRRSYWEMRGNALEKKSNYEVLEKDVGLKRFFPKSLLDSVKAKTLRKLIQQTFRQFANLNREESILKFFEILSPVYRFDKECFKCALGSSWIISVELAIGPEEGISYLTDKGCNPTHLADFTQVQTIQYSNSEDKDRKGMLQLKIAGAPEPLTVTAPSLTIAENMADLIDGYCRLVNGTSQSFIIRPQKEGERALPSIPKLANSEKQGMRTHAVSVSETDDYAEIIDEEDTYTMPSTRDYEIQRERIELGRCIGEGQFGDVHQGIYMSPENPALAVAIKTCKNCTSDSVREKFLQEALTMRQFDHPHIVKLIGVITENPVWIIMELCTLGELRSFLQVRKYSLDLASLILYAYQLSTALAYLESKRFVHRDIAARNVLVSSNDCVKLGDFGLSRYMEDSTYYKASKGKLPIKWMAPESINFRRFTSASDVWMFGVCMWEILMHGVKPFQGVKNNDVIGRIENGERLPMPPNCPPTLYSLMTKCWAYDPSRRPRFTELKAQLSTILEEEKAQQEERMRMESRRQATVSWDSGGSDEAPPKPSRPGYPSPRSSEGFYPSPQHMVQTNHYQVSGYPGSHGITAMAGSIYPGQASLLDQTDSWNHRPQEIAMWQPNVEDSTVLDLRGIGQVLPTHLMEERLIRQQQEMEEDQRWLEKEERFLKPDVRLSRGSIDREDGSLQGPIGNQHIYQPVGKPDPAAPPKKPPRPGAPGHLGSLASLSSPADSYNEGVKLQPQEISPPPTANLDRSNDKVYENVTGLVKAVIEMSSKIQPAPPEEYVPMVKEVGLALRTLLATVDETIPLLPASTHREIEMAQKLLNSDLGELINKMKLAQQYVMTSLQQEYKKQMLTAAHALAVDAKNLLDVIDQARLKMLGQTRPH
RAC-alpha serine/threonine-protein kinase (Homo sapiens), sequence (P31749 whole entry, the tested form may be a part): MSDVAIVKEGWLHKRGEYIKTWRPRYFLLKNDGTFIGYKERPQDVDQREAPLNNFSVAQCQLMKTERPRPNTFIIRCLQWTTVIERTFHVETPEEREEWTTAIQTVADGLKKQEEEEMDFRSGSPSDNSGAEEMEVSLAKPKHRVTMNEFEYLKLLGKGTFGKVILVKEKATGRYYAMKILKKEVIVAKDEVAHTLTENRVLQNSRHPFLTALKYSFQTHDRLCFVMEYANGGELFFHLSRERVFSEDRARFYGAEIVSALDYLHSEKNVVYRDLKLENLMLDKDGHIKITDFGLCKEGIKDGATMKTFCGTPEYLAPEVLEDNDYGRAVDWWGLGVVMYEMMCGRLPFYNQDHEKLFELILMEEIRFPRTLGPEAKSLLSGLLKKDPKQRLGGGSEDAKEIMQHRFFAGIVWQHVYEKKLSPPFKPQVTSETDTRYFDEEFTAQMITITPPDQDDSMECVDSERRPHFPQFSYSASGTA

C/C(=C\C(=O)N[C@@H](CC(C)C)C(=O)N1CCC[C@H]1C(=O)NCCNC(N)=O)c1ccc(OP(=O)(O)O)cc1
Ki [1]: 94 nM

C[C@H](CCC(N)=O)NC(=O)[C@@H]1Cc2cccc3c2N1C(=O)[C@@H](NC(=O)/C=C/c1ccc(C(F)(F)P(=O)(OCOC(=O)C(C)(C)C)OCOC(=O)C(C)(C)C)cc1)CC3
inhibition [2]: Active
inhibition [3]: Active

CCCC[C@H](NC(=O)/C=C(\C)c1ccc(C(F)(F)P(=O)(OCOC(=O)C(C)(C)C)OCOC(=O)C(C)(C)C)cc1)C(=O)N1C[C@H]2C[C@H]2[C@H]1C(=O)N[C@@H](CCC(N)=O)C(C)OCc1ccccc1 (some centres undefined)
growth inhibition (GI) [4]: <20%
growth inhibition (GI) [5]: <20%
inhibition [6]: inactive
inhibition [3]: Active
inhibition [7]: inactive
growth inhibition (GI) [8]: <20%
inhibition [9]: Active
Ratio [10]: 10
growth inhibition (GI) [11]: <20%
growth inhibition (GI) [12]: <20%
inhibition [13]: inactive
inhibition [14]: Active
inhibition [15]: Active
inhibition [16]: Active
inhibition [17]: Active
growth inhibition (GI) [18]: <20%
growth inhibition (GI) [19]: <20%
inhibition [20]: Dose-dependent effect
inhibition [21]: inactive

C/C(=C\C(=O)N[C@H]1CCc2cccc3c2N(C1=O)[C@H](C(=O)N[C@@H](CCC(N)=O)C(=O)NCc1ccccc1)C3)c1ccc(C(F)(F)P(=O)(OCOC(=O)C(C)(C)C)OCOC(=O)C(C)(C)C)cc1
inhibition [22]: Dose-dependent effect

C/C(=C\C(=O)N[C@@H](CC(C)C)C(=O)N1C[C@H]2C[C@H]2[C@H]1C(=O)N[C@H](C)CCC(N)=O)c1ccc(OP(=O)(O)O)cc1
Ki [1]: 83 nM

CCCC[C@H](NC(=O)/C=C(\C)c1ccc(OP(=O)(O)O)cc1)C(=O)N1C[C@H]2C[C@H]2[C@H]1C(=O)NCCNC(N)=O
Ki [1]: 46 nM

C/C(=C\C(=O)N[C@@H](CC(C)C)C(=O)N1CCC[C@H]1C(=O)N[C@@H](CCC(N)=O)C(=O)NCc1ccccc1)c1ccc(OP(=O)(O)O)cc1
Ki [1]: 66 nM

CC(C)(C)C(=O)OCOP(=O)(OCOC(=O)C(C)(C)C)C(F)(F)c1ccc(/C=C/C(=O)N[C@H]2CCc3cccc4c3N(C2=O)[C@H](C(=O)N[C@@H](CCC(N)=O)C(=O)NCc2ccccc2)C4)cc1
inhibition [22]: Dose-dependent effect

CCCC[C@H](NC(=O)/C=C(\C)c1ccc(OP(=O)(O)O)cc1)C(=O)N1C[C@H]2C[C@H]2[C@H]1C(=O)N[C@@H](CCC(N)=O)C(=O)NCc1ccccc1
Ki [1]: 33 nM

CCCC[C@H](NC(=O)/C=C(\C)c1ccc(OP(=O)(O)O)cc1)C(=O)N1C[C@H]2C[C@H]2[C@H]1C(=O)NCCOC(N)=O
Ki [1]: 114 nM
